A short description of series [1]: Half life was reported. It counts as ADME. The method, boiled down:
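Hydrolysis of the chloroethyl mustard groups was measured in phosphate buffer, pH 7.4, at 37 °C. Products were separated by HPLC on a 25 cm ODS column. t1/2 was calculated with a standard kinetic program. The method was not applied to bromo, iodo or mesyl mustards.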

For series [2], the target named is T1, Carboxypeptidase G2 (Pseudomonas aeruginosa (strain ATCC 15692 / PAO1 / 1C / PRS 101 / LMG12228)) (UniProt Q9I056).
T1 sequence (whole entry): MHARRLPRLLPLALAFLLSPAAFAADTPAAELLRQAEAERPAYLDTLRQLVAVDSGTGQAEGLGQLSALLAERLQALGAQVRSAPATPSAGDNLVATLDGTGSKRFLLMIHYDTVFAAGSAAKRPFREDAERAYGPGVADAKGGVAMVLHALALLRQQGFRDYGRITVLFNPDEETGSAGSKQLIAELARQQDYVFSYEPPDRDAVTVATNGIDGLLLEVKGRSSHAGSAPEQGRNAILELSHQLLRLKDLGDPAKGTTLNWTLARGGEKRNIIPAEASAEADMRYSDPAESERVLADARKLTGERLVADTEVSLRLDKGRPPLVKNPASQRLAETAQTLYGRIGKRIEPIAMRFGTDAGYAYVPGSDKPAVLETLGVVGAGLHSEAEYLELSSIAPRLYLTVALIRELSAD
The series can be described thus: Ratio of kcat/Km for carboxypeptidase G2 activity. The method, boiled down:
(§1)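 CPG2 cleavage of the glutamate oxycarbonyl/carbamoyl bond was followed spectrophotometrically. Prodrug and drug were scanned at 200–350 nm, and the wavelength of maximal absorbance difference was chosen. Initial rates of conversion were measured over a range of prodrug and CPG2 concentrations. KM and Vmax came from Michaelis–Menten fits. kcat was Vmax divided by the CPG2 concentration in the reaction.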

In a further series the test system is LoVo. The series can be described thus: Cytotoxicity against colorectal tumor cell line LoVo 1 hour after incubation. The format is functional, cell-based. The following applies: Homo sapiens. A digest of the protocol: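 LoVo colorectal cells (2.5 × 10^3/well) were exposed to a range of prodrug or parent drug concentrations for 1 h, then washed. The cells were grown a further 3 days at 37 °C, fixed, and stained with sulforhodamine B to measure cellular protein. Treated wells were compared with untreated controls to give IC50. The ratio is prodrug IC50 over drug IC50.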

Series [3] has as its target T1, Carboxypeptidase G2 (Pseudomonas aeruginosa (strain ATCC 15692 / PAO1 / 1C / PRS 101 / LMG12228)). The series can be described thus: (§2) Ability to act as substrate for Carboxypeptidase G2. The method, boiled down: as §1
For series [4] the target is unchanged. The series can be described thus: Ratio of kcat/Km for carboxypeptidase G2; Not substrate. A digest of the protocol: as §1
Series [5] shares this target. In words: (§3) Ability to act as substrate for Carboxypeptidase G2; Not substrate. A digest of the protocol: as §1
The target is the same in series [6]. The series can be described thus: Ratio of kcat/Km for carboxypeptidase G2; unstable. The method, boiled down: as §1
Series [7] shares this target. The series can be described thus: (§4) Ability to act as substrate for Carboxypeptidase G2; unstable. A digest of the protocol: as §1
Substrate in series [8]: O=C(O)CC[C@H](NC(=O)Oc1ccc(N(CCBr)CCBr)c(F)c1)C(=O)O
The series is described as §3. The method, boiled down: as §1

Substrate in series [9]: O=C(O)CC[C@H](NC(=O)Oc1ccc(N(CCCl)CCCl)c(Cl)c1)C(=O)O
The series is described as §3. The method, boiled down:
as §1

Substrate in series [10]: O=C(O)CC[C@H](NC(=O)Oc1ccc(N(CCI)CCI)c(F)c1)C(=O)O
The description is as §3. A digest of the protocol:
as §1

Substrate in series [11]: CC(C)c1cc(OC(=O)N[C@@H](CCC(=O)O)C(=O)O)ccc1N(CCCl)CCCl
The series is described as §2. The method, boiled down:
as §1

Substrate in series [12]: Cc1cc(N(CCCl)CCCl)ccc1OC(=O)N[C@@H](CCC(=O)O)C(=O)O
Described as §2. The method, boiled down:
as §1

Substrate in series [13]: Cc1cc(OC(=O)N[C@@H](CCC(=O)O)C(=O)O)ccc1N(CCCl)CCCl
The series is described as §2. A digest of the protocol:
as §1

Substrate in series [14]: N#Cc1cc(NC(=O)N[C@@H](CCC(=O)O)C(=O)O)ccc1N(CCCl)CCCl
The series is described as §2. The method, boiled down:
as §1

Substrate in series [15]: O=C(O)CC[C@H](NC(=O)Nc1ccc(N(CCBr)CCBr)c(F)c1)C(=O)O
The series is described as §2. A digest of the protocol:
as §1

Substrate in series [16]: O=C(O)CC[C@H](NC(=O)Nc1ccc(N(CCCl)CCCl)c(Cl)c1)C(=O)O
Described as §2. A digest of the protocol:
as §1

Substrate in series [17]: O=C(O)CC[C@H](NC(=O)Nc1ccc(N(CCCl)CCCl)c(F)c1)C(=O)O
The description is as §2. The method, boiled down: as §1

Substrate in series [18]: O=C(O)CC[C@H](NC(=O)Oc1ccc(N(CCBr)CCBr)cc1)C(=O)O
The series is described as §2. A digest of the protocol: as §1

Substrate in series [19]: O=C(O)CC[C@H](NC(=O)Oc1ccc(N(CCCl)CCCl)cc1Cl)C(=O)O
Described as §2. The method, boiled down: as §1

Substrate in series [20]: O=C(O)CC[C@H](NC(=O)Oc1ccc(N(CCI)CCI)cc1)C(=O)O
The description is as §2. The method, boiled down: as §1

Substrate in series [21]: O=C(O)CC[C@H](NC(=O)Oc1ccc(N(CCCl)CCCl)c(F)c1)C(=O)O
The series is described as §4. A digest of the protocol:
as §1

Calls of active or inactive are those of the source. No cut-off for these calls is given here.

As a reminder, the half-life is the time in which the quantity being followed falls by half. Lower therefore signals rapid decline. The term IC50 denotes the concentration that inhibits the measured activity by half. A higher IC50 goes with weaker potency in that assay. Consider `O=C(O)CC[C@H](NC(=O)Nc1ccc(N(CCCl)CCCl)c(Cl)c1)C(=O)O`, for which the half-life in series [1] amounted to 2.8 min. In series [2], the Ratio is 7.8. The same molecule displayed an IC50 with LoVo of 330 µM. This molecule also showed a k cat in series [3] of 9.4 s⁻¹.
As to `O=C(O)CC[C@H](NC(=O)Oc1ccc(N(CCBr)CCBr)c(F)c1)C(=O)O`, the Ratio entry in series [4] was “inactive”. Moreover, in series [5], the k cat entry is “Not substrate”. For the same molecule, the half-inhibitory concentration (IC50) in the series on LoVo was 46.2 µM.
Regarding `O=C(O)CC[C@H](NC(=O)Nc1ccc(N(CCCl)CCCl)c(F)c1)C(=O)O`, the half-life in [1] was 6.8 min. In series [2], the Ratio is 3.4. In addition, the half-inhibitory concentration (IC50) in the series with LoVo is above 500 µM. Also, in series [3], the k cat was 9.3 s⁻¹.
For `O=C(O)CC[C@H](NC(=O)Oc1ccc(N(CCCl)CCCl)cc1Cl)C(=O)O`, in that order: 186 min, 0.7, 86.7 µM and 50.5 s⁻¹.
On to `O=C(O)CC[C@H](NC(=O)Oc1ccc(N(CCCl)CCCl)c(Cl)c1)C(=O)O`, for which, in series [1], the half-life was 1.7 min. Besides, in series [4], the Ratio result is “inactive”. Further, in series [5], the k cat entry was “Not substrate”. Moreover, the concentration for half-maximal inhibition (IC50) in the series on LoVo came to 9.4 µM.
`O=C(O)CC[C@H](NC(=O)Oc1ccc(N(CCBr)CCBr)cc1)C(=O)O`: the IC50 in the series with LoVo is 9.4 µM. Also, the k cat in [3] was 60 s⁻¹.
In the case of `O=C(O)CC[C@H](NC(=O)Oc1ccc(N(CCCl)CCCl)c(F)c1)C(=O)O`, the half-life in series [1] was 19 min. Further, the Ratio entry in [6] is listed as “Unstable”. The k cat result in series [7] is given as “Unstable”. Besides, it took 53 µM to reach half-maximal inhibition with LoVo (IC50).
In series [1], `Cc1cc(OC(=O)N[C@@H](CCC(=O)O)C(=O)O)ccc1N(CCCl)CCCl` displayed a half-life of 1.6 min. Further, the Ratio in [2] amounted to 2.3. In the series with LoVo, this molecule yielded a 50% inhibitory concentration (IC50) of 116 µM. The molecule also registered a k cat in series [3] of 30 s⁻¹.
In the case of `O=C(O)CC[C@H](NC(=O)Oc1ccc(N(CCI)CCI)cc1)C(=O)O`, in series [2], the Ratio was determined as 14.8. Moreover, the IC50 in the series on LoVo amounted to 47.2 µM. Besides, the k cat in series [3] was found to be 29.5 s⁻¹.
`Cc1cc(N(CCCl)CCCl)ccc1OC(=O)N[C@@H](CCC(=O)O)C(=O)O` gave a half-life in [1] of 33 min. For the same molecule, the Ratio in [2] stood at 0.6. For the same molecule, the IC50 in the series on LoVo is 437 µM. Also, in series [3], the k cat amounted to 13 s⁻¹.
With `O=C(O)CC[C@H](NC(=O)Nc1ccc(N(CCBr)CCBr)c(F)c1)C(=O)O`, the Ratio in series [2] was 2.7. Moreover, in the series with LoVo, the half-inhibitory concentration (IC50) is 298 µM. Besides, the k cat in series [3] worked out at 14.5 s⁻¹.
In [1], `CC(C)c1cc(OC(=O)N[C@@H](CCC(=O)O)C(=O)O)ccc1N(CCCl)CCCl` had a half-life of 2.2 min. Also, the Ratio in series [2] worked out at 0.2. In the series on LoVo, the IC50 is 36.7 µM. Besides, the k cat in series [3] turned out to be 12.6 s⁻¹.
For `N#Cc1cc(NC(=O)N[C@@H](CCC(=O)O)C(=O)O)ccc1N(CCCl)CCCl`, in that order: 61 min, 1, above 500 µM and 8.4 s⁻¹.
On to `O=C(O)CC[C@H](NC(=O)Oc1ccc(N(CCI)CCI)c(F)c1)C(=O)O`, for which the Ratio result in [4] was “inactive”. For the same molecule, the k cat result in series [5] is “Not substrate”. This molecule also yielded an IC50 in the series on LoVo of 24.5 µM.

B1: Carboxypeptidase G2 (Pseudomonas aeruginosa (strain ATCC 15692 / PAO1 / 1C / PRS 101 / LMG12228)), Q9I056 (protein)
chain: T1 sequence (whole entry)
What is called Km is the concentration of substrate that gives half-maximal velocity. As to B1, the Michaelis constant (Km) entry in series [8] is “Not substrate”; in series [9], “Not substrate”; in series [10], “Not substrate”; in series [11] it was 56 µM; in series [12], 23.5 µM; in series [13], 13 µM. In addition, the Km was found to be 8.3 µM in [14]; 5.4 µM in [15]; 1.2 µM in series [16]; 2.7 µM in series [17]; 6.2 µM in [18]; 76.5 µM in series [19]. For the same molecule, the Km in [20] is 2 µM; in series [21], “Unstable”.

Source of the values: ChEMBL document CHEMBL1128221 (J Med Chem, 1995).
